pIC50: −log10 of the molar value.
Tests used:
Glucocorticoid receptor [1] = target: T1, Glucocorticoid receptor (Homo sapiens, UniProt P04150); test: Antagonist activity at human GR expressed in CHO-K1 cells assessed as reduction in dexamethasone-induced response incubated for 20 hrs by luciferase reporter gene assay; format: cell-based
T1 sequence (P04150 whole entry): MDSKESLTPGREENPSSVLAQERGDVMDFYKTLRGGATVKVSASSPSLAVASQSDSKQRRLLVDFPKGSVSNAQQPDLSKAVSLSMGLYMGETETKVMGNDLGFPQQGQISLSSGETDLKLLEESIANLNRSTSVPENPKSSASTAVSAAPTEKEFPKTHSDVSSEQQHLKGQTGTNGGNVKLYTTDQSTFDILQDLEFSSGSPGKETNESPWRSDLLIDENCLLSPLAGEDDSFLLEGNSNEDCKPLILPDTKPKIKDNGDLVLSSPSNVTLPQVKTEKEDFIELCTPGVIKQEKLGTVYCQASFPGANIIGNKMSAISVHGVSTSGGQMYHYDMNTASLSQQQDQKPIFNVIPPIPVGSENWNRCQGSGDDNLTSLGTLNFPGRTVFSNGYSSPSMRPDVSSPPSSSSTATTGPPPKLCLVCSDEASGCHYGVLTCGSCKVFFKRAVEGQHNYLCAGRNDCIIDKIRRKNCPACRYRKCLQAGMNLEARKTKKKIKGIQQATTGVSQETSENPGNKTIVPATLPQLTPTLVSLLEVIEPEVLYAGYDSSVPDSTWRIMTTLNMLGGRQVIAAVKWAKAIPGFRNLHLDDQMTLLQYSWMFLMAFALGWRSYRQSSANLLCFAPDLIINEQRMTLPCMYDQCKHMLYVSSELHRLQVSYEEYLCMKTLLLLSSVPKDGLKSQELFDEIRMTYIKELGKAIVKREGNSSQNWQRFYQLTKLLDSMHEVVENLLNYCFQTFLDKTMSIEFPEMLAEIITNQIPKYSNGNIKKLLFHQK

[2] = Cmax in mini pig at 10 mg/kg, po; format: ADME, organism-based, Sus scrofa; design: dose 10 mg/kg, route oral; conditions: in vivo
Glucocorticoid receptor [3] = target: T1, Glucocorticoid receptor; test: Antagonist activity at GR in human PBMC assessed as reduction in dexamethasone-induced FKBP5 gene expression incubated for 6 hrs by RT-qPCR method; format: cell-based
Glucocorticoid receptor [4] = target: T2, Glucocorticoid receptor (Rattus norvegicus, UniProt P06536); test: Antagonist activity at GR in rat PBMC assessed as reduction in dexamethasone-induced FKBP5 gene expression incubated for 24 hrs by RT-qPCR method; format: cell-based
T2 sequence (P06536 whole entry): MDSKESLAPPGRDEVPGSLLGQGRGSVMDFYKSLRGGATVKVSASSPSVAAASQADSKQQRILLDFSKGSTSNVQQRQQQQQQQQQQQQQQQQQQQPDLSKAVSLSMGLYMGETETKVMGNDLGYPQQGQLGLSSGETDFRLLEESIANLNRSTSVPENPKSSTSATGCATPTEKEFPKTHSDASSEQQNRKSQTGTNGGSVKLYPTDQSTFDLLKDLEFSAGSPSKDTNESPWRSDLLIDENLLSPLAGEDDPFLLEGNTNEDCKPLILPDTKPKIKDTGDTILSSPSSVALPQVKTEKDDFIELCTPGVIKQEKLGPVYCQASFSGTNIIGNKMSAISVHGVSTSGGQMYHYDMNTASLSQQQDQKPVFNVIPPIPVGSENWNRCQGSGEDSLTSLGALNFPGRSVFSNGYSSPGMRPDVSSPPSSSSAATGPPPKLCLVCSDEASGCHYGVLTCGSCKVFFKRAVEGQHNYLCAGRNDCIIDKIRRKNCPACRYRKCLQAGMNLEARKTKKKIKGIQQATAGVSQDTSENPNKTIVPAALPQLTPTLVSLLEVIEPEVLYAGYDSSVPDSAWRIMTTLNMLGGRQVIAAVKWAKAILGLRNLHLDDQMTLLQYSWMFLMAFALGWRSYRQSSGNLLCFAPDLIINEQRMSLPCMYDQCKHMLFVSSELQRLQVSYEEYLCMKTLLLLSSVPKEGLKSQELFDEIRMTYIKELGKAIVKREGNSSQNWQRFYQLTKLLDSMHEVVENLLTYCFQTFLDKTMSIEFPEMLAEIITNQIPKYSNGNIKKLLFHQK

Glucocorticoid receptor [5] = target: T3, Glucocorticoid receptor (Canis lupus familiaris, UniProt A0A8C0QLS2); test: Antagonist activity at GR in dog PBMC assessed as reduction in dexamethasone-induced FKBP5 gene expression incubated for 6 hrs by RT-qPCR method; format: cell-based
T3 sequence (A0A8C0QLS2 whole entry): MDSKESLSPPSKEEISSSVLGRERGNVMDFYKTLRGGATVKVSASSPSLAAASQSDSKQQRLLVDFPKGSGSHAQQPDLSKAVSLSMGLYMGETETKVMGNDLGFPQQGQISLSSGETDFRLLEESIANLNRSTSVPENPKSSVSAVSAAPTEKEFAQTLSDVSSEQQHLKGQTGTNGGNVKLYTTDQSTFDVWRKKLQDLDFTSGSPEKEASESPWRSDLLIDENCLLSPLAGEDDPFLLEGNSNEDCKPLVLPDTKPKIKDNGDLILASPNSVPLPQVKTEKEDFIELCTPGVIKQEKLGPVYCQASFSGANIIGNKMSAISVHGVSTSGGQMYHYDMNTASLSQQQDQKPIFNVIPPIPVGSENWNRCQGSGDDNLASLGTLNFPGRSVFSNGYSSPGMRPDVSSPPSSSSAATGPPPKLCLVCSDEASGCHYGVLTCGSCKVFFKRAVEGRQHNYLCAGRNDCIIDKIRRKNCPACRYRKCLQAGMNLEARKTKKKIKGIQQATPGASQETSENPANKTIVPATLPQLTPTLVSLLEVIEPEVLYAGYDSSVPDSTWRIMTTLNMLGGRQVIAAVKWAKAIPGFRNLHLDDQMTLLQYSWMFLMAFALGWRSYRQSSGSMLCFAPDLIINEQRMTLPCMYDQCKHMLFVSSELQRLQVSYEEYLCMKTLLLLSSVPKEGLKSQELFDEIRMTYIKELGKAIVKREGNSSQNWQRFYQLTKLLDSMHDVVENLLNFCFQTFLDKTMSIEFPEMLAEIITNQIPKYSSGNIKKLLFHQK

Glucocorticoid receptor [6] = target: T1, Glucocorticoid receptor; test: Antagonist activity at GR in human OVCAR5 assessed as reduction in dexamethasone-induced GILZ gene expression incubated for 24 hrs by RT-qPCR method
Mus musculus = test: In-vivo antagonist activity at GR in nude mouse xenografted with human OVCAR5 cells assessed as reduction in dexamethasone-induced FKBP5 gene expression at 25 to 75 mg/kg, po dosed as gavage and measured after 6 hrs by RT-qPCR method; format: functional, organism-based
Outline: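 OVCAR5 xenograft mice received dexamethasone 0.5 mg/kg by intraperitoneal injection with or without a single oral gavage dose of the antagonist at 25, 50 or 75 mg/kg. Tumors and plasma collected 6 h later. Tumor FKBP5 mRNA measured by RT-qPCR. Unbound plasma concentration of the antagonist determined, n = 4 mice per group. FKBP5 effects tested by one-way ANOVA with Dunnett's test versus the vehicle group.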

For CC(C)N(C)c1ccc([C@H]2C[C@@]3(C)[C@@H](CC[C@@]3(O)C#CC(C)(C)C)[C@@H]3CCC4=CC(=O)CC[C@@H]4[C@H]32)cc1, the pIC50 (Glucocorticoid receptor [1]) was 8.25, the Cmax [2] was 153 ng/mL and the pIC50 (Glucocorticoid receptor [3]) was 7.71. It also gave a pIC50 (Glucocorticoid receptor [4]) of 7.34, a pIC50 (Glucocorticoid receptor [5]) of 7.61 and a pIC50 (Glucocorticoid receptor [6]) of 7.67. The inhibition (Mus musculus) was “Dose-dependent effect”.
